One may read the GI50 as the concentration at which growth is held to half of that of the control. The IC50 is the concentration needed to halve the response being measured.

One assay has as its system A549. Put plainly: Antiproliferative activity against human A549 cells assessed as growth inhibition incubated for 72 hrs by MTT assay. The format is functional. A general note: Formazan colour is commonly taken as a measure of viable cells.
Another assay has as its system KM12. Put plainly: Antiproliferative activity against human KM12 cells assessed as growth inhibition incubated for 72 hrs by MTT assay. The format is functional.
In a further assay the test system is SF-268. The assay is described as follows: Antiproliferative activity against human SF-268 cells assessed as growth inhibition incubated for 72 hrs by MTT assay. The format is functional.
The next assay concerns SF-295. Put plainly: Antiproliferative activity against human SF-295 cells assessed as growth inhibition incubated for 72 hrs by MTT assay. The format is functional.
The test system of another assay is SK-MEL-2. The assay is described as follows: Antiproliferative activity against human SK-MEL-2 cells assessed as growth inhibition incubated for 72 hrs by MTT assay. The format is functional.
A further assay relates to OVCAR-4. Put plainly: Antiproliferative activity against human OVCAR-4 cells assessed as growth inhibition incubated for 72 hrs by MTT assay. The format is functional.
Another assay relates to UO-31. The assay is described as follows: Antiproliferative activity against human UO-31 cells assessed as growth inhibition incubated for 72 hrs by MTT assay. The format is functional.
The test system of the next assay is Hs-578T. The assay is described as follows: Antiproliferative activity against human Hs-578T cells assessed as growth inhibition incubated for 72 hrs by MTT assay. The format is functional.
Assay [1] in a line: Antiproliferative activity against human HBL1 cells assessed as cell growth inhibition measured after 72 hrs by MTT assay. The note with it: HBL1, 72 h. The format is functional, cell-based. An outline of the steps:
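Lymphoma cells in RPMI-1640 with 20% FBS, seeded at 5,000–10,000 cells/well depending on doubling time. Exposed for 72 h at 37 °C, 5% CO2 to a 1:2 serial dilution from 0 to 10 μM (DMSO ≤0.1%). MTT from a 5 mg/mL stock was added for 4 h, cells were lysed with 25% SDS, and A570 was read against medium-only blanks. IC50 from triplicate assays.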

The next assay relates to VL51. Put plainly: Induction of cell cycle arrest in human VL51 cells assessed as increase in mitotic cells at 1 uM incubated for 24 hrs by PI staining based flow cytometry analysis (reference value: 1.5%). The format is functional. Background: A flow cytometer gives signals particle by particle.
The next assay concerns CCRF-CEM. Put plainly: Induction of apoptosis in human CCRF-CEM cells assessed as increase in apoptotic cells incubated for 48 hrs by annexin V-FITC and PI staining based flow cytometric analysis. The settings on record: dose 1-5 µM. The format is functional, cell-based. An outline of the steps:
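Cells exposed to several concentrations for 48 h, then stained with annexin V-FITC and PI and read by flow cytometry (FL1/FL3). Apoptotic cells = annexin V-positive plus annexin V/PI double-positive. Mean of three independent experiments.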

For a further assay, the system named is UACC-257. Put plainly: Antiproliferative activity against human UACC-257 cells assessed as growth inhibition incubated for 72 hrs by assay. The format is functional.
Another assay deals with SK-MEL-28. The assay is described as follows: Antiproliferative activity against human SK-MEL-28 cells assessed as growth inhibition incubated for 72 hrs by MTT assay. The format is functional.
Another assay concerns TK-10. The assay is described as follows: Antiproliferative activity against human TK-10 cells assessed as growth inhibition incubated for 72 hrs by MTT assay. The format is functional.

In the case of `COc1ccc(Cn2cc3c(c2-c2cc(OC)c(OC)c(OC)c2)CCCc2cnoc2-3)cc1`, the GI50 in the assay on A549 stood at 2340 nM; with KM12, 690 nM; with SF-268 it was 4720 nM; with SF-295, 510 nM; with SK-MEL-2, 1610 nM; in the assay with OVCAR-4, 4970 nM. Further, the GI50 in the assay with UO-31 is 920 nM; with Hs-578T it was 1540 nM. The IC50 in assay [1] was found to be 1000 nM. In addition, the Activity in the assay on VL51 is ~18%; in the assay on CCRF-CEM it was “Dose-Dependent Effect”.

Regarding `COc1ccc(Cn2cc3c(c2-c2cc(OC)c(OC)c(OC)c2)CCCc2cnoc2-3)cc1N`, the GI50 in the assay with A549 turned out to be 950 nM; in the assay on KM12, 560 nM; with SF-268 it was 1450 nM; in the assay on SF-295, 500 nM; in the assay on UACC-257 it was 580 nM; with SK-MEL-28, 2930 nM. In addition, the GI50 in the assay with TK-10 is 96600 nM; in the assay on UO-31, 690 nM; in the assay on Hs-578T, 400 nM. For the same compound, in assay [1], the IC50 was determined as 500 nM. In addition, the results for the Activity with VL51 and in the assay with CCRF-CEM were ~18% and “Dose-Dependent Effect”, respectively.

The values above are taken from ChEMBL document CHEMBL5321217, “Identification of pyrrolo[3',4':3,4]cyclohepta[1,2-d][1,2]oxazoles as promising new candidates for the treatment of lymphomas” (Eur J Med Chem, 2023).
